According to ChEMBL document CHEMBL1671686, “Carbapenem-resistant KPC-2-producing Escherichia coli in a Tel Aviv Medical Center, 2005 to 2008” (2010):
In brackets after ≈: the same amount, converted by molar mass.

Columns and labels:
Type in all cases: functional
Escherichia coli [1] = test: Antimicrobial activity against Escherichia coli DH10B by vitek-2 method; conditions: K-12 DH10B
Procedure, shortened: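 Plasmid-free recipient E. coli DH10B, used as the host for electroporation transformants, was tested for susceptibility on the automated Vitek-2 system.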

Escherichia coli [2] = test: Antimicrobial activity against Escherichia coli isolate 547T expressing beta-lactamase KPC2 and PFGE cluster 4 isolated from blood of patient by vitek-2 method
Escherichia coli [3] = test: Antimicrobial activity against Escherichia coli isolate 329T expressing beta-lactamase KPC2 and PFGE cluster 2 isolated from blood of patient by vitek-2 method
Escherichia coli [4] = test: Antimicrobial activity against Escherichia coli isolate 543 expressing beta-lactamase KPC2, CTX-M-15, TEM and PFGE cluster 4 isolated from synovial fluid of patient by vitek-2 method
Escherichia coli [5] = test: Antimicrobial activity against Escherichia coli isolate 339 expressing beta-lactamase KPC2, TEM and PFGE cluster 5 isolated from peritoneal fluid of patient by vitek-2 method
Escherichia coli [6] = test: Antimicrobial activity against Escherichia coli isolate 360T expressing beta-lactamase KPC2, OXA-9 and PFGE cluster 1 isolated from urine of patient by vitek-2 method
Escherichia coli [7] = test: Antimicrobial activity against Escherichia coli isolate 157 expressing beta-lactamase KPC2, CTX-M-15, TEM and PFGE cluster 3 isolated from urine of patient by vitek-2 method; conditions: isolate 157, Urine
Escherichia coli [8] = test: Antimicrobial activity against Escherichia coli isolate 540 expressing beta-lactamase KPC2, TEM and PFGE cluster 4 isolated from synovial fluid of patient by vitek-2 method
Escherichia coli [9] = test: Antimicrobial activity against Escherichia coli isolate 157T expressing beta-lactamase KPC2 and PFGE cluster 3 isolated from urine of patient by vitek-2 method
Escherichia coli [10] = test: Antimicrobial activity against Escherichia coli isolate 544 expressing beta-lactamase KPC2, TEM and PFGE cluster 4 isolated from abscess of patient by vitek-2 method
Escherichia coli [11] = test: Antimicrobial activity against Escherichia coli isolate 386T expressing beta-lactamase KPC2, OXA-9 and PFGE cluster 1 isolated from wound of patient by vitek-2 method
Escherichia coli [12] = test: Antimicrobial activity against Escherichia coli isolate 543T expressing beta-lactamase KPC2 and PFGE cluster 4 isolated from synovial fluid of patient by vitek-2 method
Escherichia coli [13] = test: Antimicrobial activity against Escherichia coli isolate 360 expressing beta-lactamase KPC2, CTX-M-15, OXA-9, TEM and PFGE cluster 1 isolated from urine of patient by vitek-2 method; conditions: isolate 360, Urine
Escherichia coli [14] = test: Antimicrobial activity against Escherichia coli isolate 386 expressing beta-lactamase KPC2, CTX-M-15, OXA-9, TEM and PFGE cluster 1 isolated from wound of patient by vitek-2 method
Escherichia coli [15] = test: Antimicrobial activity against Escherichia coli isolate 1679T expressing beta-lactamase KPC2, TEM and PFGE cluster 6 isolated from peritoneal fluid of patient by vitek-2 method
Escherichia coli [16] = test: Antimicrobial activity against Escherichia coli isolate 329 expressing beta-lactamase KPC2, CTX-M-2, TEM and PFGE cluster 2 isolated from blood of patient by vitek-2 method
Escherichia coli [17] = test: Antimicrobial activity against Escherichia coli isolate 547 expressing beta-lactamase KPC2, TEM and PFGE cluster 4 isolated from blood of patient by vitek-2 method
Escherichia coli [18] = test: Antimicrobial activity against Escherichia coli isolate 1679 expressing beta-lactamase KPC2, SHV-12, TEM and PFGE cluster 6 isolated from peritoneal fluid of patient by vitek-2 method
Escherichia coli [19] = test: Antimicrobial activity against Escherichia coli isolate 339T expressing beta-lactamase KPC2 and PFGE cluster 5 isolated from peritoneal fluid of patient by vitek-2 method

Structure (SMILES)	MIC (Escherichia coli [1]) [µg/mL]	MIC (Escherichia coli [2]) [µg/mL]	MIC (Escherichia coli [3]) [µg/mL]	MIC (Escherichia coli [4]) [µg/mL]	MIC (Escherichia coli [5]) [µg/mL]	MIC (Escherichia coli [6]) [µg/mL]	MIC (Escherichia coli [7]) [µg/mL]	MIC (Escherichia coli [8]) [µg/mL]	MIC (Escherichia coli [9]) [µg/mL]	MIC (Escherichia coli [10]) [µg/mL]	MIC (Escherichia coli [11]) [µg/mL]	MIC (Escherichia coli [12]) [µg/mL]	MIC (Escherichia coli [13]) [µg/mL]	MIC (Escherichia coli [14]) [µg/mL]	MIC (Escherichia coli [15]) [µg/mL]	MIC (Escherichia coli [16]) [µg/mL]	MIC (Escherichia coli [17]) [µg/mL]	MIC (Escherichia coli [18]) [µg/mL]	MIC (Escherichia coli [19]) [µg/mL]
CO/N=C(\C(=O)N[C@@H]1C(=O)N2C(C(=O)[O-])=C(C[N+]3(C)CCCC3)CS[C@H]12)c1csc(N)n1	0.125 (≈ 0.26 µM)	–	–	–	–	–	–	–	–	–	–	–	–	–	–	–	–	–	–
NCC[C@H](O)C(=O)N[C@@H]1C[C@H](N)[C@@H](O[C@H]2O[C@H](CN)[C@@H](O)[C@H](O)[C@H]2O)[C@H](O)[C@H]1O[C@H]1O[C@H](CO)[C@@H](O)[C@H](N)[C@H]1O [AMIKACIN]	< 1	16 (≈ 27.3 µM)	< 2	> 64	4 (≈ 6.83 µM)	> 64	8 (≈ 13.7 µM)	16 (≈ 27.3 µM)	< 2	8 (≈ 13.7 µM)	> 64	16 (≈ 27.3 µM)	32 (≈ 54.6 µM)	> 64	16 (≈ 27.3 µM)	32 (≈ 54.6 µM)	16 (≈ 27.3 µM)	< 2	< 2
C[C@H]1[C@H](NC(=O)/C(=N\OC(C)(C)C(=O)O)c2csc(N)n2)C(=O)N1S(=O)(=O)O [AZTREONAM]	< 1	–	–	–	–	–	–	–	–	–	–	–	–	–	–	–	–	–	–
CC(C)(O/N=C(\C(=O)N[C@@H]1C(=O)N2C(C(=O)[O-])=C(C[n+]3ccccc3)CS[C@H]12)c1csc(N)n1)C(=O)O [CEFTAZIDIME]	< 0.25	16 (≈ 29.3 µM)	16 (≈ 29.3 µM)	16 (≈ 29.3 µM)	4 (≈ 7.32 µM)	16 (≈ 29.3 µM)	> 64	4 (≈ 7.32 µM)	16 (≈ 29.3 µM)	16 (≈ 29.3 µM)	16 (≈ 29.3 µM)	16 (≈ 29.3 µM)	> 64	> 64	> 64	> 64	4 (≈ 7.32 µM)	> 64	16 (≈ 29.3 µM)
CO/N=C(\C(=O)N[C@@H]1C(=O)N2C(C(=O)O)=C(CSc3nc(=O)c(O)nn3C)CS[C@H]12)c1csc(N)n1 [CEFTRIAXONE]	< 0.25	8 (≈ 14.4 µM)	16 (≈ 28.9 µM)	> 64	> 64	8 (≈ 14.4 µM)	> 64	> 64	> 64	32 (≈ 57.7 µM)	8 (≈ 14.4 µM)	16 (≈ 28.9 µM)	> 64	> 64	8 (≈ 14.4 µM)	> 64	> 64	32 (≈ 57.7 µM)	8 (≈ 14.4 µM)
